RGS4 inh: human RGS4 inhibition | HEK293 M3R/RGS4 inducible, Fluo-4 calcium flux; hits give high values; triggered by carbachol at its EC20 | B-score at 10 µM | hit rate 0.45% among 310,000 | AID 463165;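 active = B-score, a plate-corrected calcium signal, over three deviations above library mean, with baseline fluorescence within five deviations of library mean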;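 note: RGS4 expression induced by doxycycline in cells with stable M3 receptor; B-score is computed from the integrated fluorescence ratio over baseline after carbachol; higher B-score means a larger calcium signal and so more RGS4 inhibition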
Target sequence (P49798 whole entry, looked up): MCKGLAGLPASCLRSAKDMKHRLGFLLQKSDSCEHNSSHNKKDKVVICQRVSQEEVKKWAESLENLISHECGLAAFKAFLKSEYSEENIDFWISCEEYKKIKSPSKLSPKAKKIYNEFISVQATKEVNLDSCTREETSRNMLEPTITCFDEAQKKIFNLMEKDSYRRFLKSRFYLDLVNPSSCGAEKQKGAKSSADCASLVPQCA
MrgX1 ag: agonists of human MrgX1 receptor; Q96LB2; MrgX1-HEK293 cells, Fluo-4 calcium fluorescence, agonist mode; hits give high values; B-score at 10 µM; hit rate 0.44% among 310,000;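 active = calcium response B-score plate-corrected fluorescence ratio at least 3 library SD, with starting fluorescence B-score inside 5 SD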
Target sequence (Q96LB2 whole entry, looked up): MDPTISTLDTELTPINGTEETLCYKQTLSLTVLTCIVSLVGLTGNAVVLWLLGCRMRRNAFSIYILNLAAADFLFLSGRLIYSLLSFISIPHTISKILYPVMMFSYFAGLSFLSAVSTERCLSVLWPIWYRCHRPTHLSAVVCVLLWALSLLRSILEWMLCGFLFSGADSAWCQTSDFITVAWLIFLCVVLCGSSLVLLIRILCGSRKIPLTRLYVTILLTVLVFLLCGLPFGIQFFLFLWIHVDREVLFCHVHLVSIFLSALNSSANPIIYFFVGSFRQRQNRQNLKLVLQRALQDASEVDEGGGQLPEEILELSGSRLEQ
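Test system: HEK293 cells stably expressing human MrgX1 receptor; Input: fifteen thousand cells per well; Dosing: compound delivered in addition one of three; Schedule: overnight seeding, then 1 h dark dye loading; Technique: Fluo-4 NW calcium fluorescence; Measure: B-scored fluorescence response ratio; Controls: positive and negative controls per plate.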
MrgX1 allo act: allosterically activates human MrgX1 receptor signaling; Q96LB2; MrgX1-HEK293, Fluo-4 calcium flux, FDSS; hits give high values; B-score at 10 µM; hit rate 0.63% among 310,000;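 active = plate-corrected calcium response at least 3 library SD above typical, normal starting fluorescence, not activating the receptor alone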;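 note: compound read alongside a low EC10 to EC30 dose of BAM8-22 agonist; peak minus trough fluorescence over baseline measured at the second addition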
MrgX1 antag: antagonists of human MrgX1 receptor; hit rate 1.3% among 310,000; Q96LB2; B-score at 10 µM; MRGX1-HEK293 calcium flux, Fluo-4, BAM8-22 antagonism; hits give low values;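 active = calcium-response B-score plate-corrected more than 3 library SD below zero, starting fluorescence within 5 deviations, no agonist response on first addition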;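 note: peak minus trough fluorescence over baseline after final BAM8-22 challenge near maximal dose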
RGS4 act: potentiators or activators of RGS4; hit rate 0.92% among 310,000; B-score at 10 µM; HEK293 M3R/inducible RGS4, carbachol calcium flux Fluo4; hits give low values;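 active = B-score of the integrated calcium signal more than 4 SD below the library mean, with starting fluorescence not abnormally high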;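 note: negative B-score means reduced calcium response which marks RGS4 activation or potentiation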
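Material: M3R-expressing HEK293 line, RGS4 induced by doxycycline | Schedule: Overnight RGS4 induction, 30 min dye load 37 °C, 20 min compound RT | Measured by: Fluo4 fluorescence kinetic imaging of calcium | Read-out: Integrated calcium ratio converted to B score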
RGS4 block valid: RGS4 inhibitor validation | shares compounds with RGS4 inh | hit rate 65% among 1,700 | calcium response, % at 10 µM | HEK293 M3R/RGS4, carbachol calcium Fluo-4 fluorescence; carbachol added at its EC20; 0 = buffer wells, 100 = carbachol control;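 active = duplicate-averaged calcium response above the buffer-only control mean plus 5 SD of those controls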;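 note: integrated fluorescence ratio F max minus min over baseline F0; higher response in RGS4-induced cells means RGS4 inhibition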
RGS4 uninduced: counter-screen for RGS4 inhibitors: effect in non-induced cells | shares compounds with RGS4 inh | HEK293 M3R non-induced, carbachol calcium Fluo-4; submaximal (EC20) carbachol stimulus; buffer wells 0%, carbachol control wells 100% | activity (percent), % at 10 µM | hit rate 20% among 1,900; call rule not given here;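 note: RGS4 induction absent so cells express M3R without RGS4; higher means more calcium signal and flags a non-specific hit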
M3R basal Ca ctr: signal in non-induced cells without carbachol, RGS4 inhibitor counter-screen. shares compounds with RGS4 inh. HEK293 M3R/RGS4 non-induced, Fluo-4 calcium, no carbachol; normalised: buffer wells 0%, carbachol wells 100%. calcium response (agonist-mode artifact), % at 10 µM. hit rate 22% among 1,900;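 active = duplicate-averaged calcium rise in uninduced cells above buffer wells' mean plus 5 SD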
Active calls of the source: *; i = inactive; x = not tested or not shown. Sampled rows, rich in hits. Any-hit rate of the full collection: about 3.5%.

SMILES	RGS4 inh	MrgX1 ag	MrgX1 allo act	MrgX1 antag	RGS4 act	RGS4 block valid	RGS4 uninduced	M3R basal Ca ctr
CC1Cc2ccccc2N1Cc1nc2scc(-c3cccs3)c2c(=O)[nH]1 (centres undefined)	9.3*	i	i	i	i	i	i	i
COc1cc2c(cc1OC)-c1cc(Nc3ccc(N(C)C)cc3)nc(=O)n1CC2	5.6*	i	i	i	i	7.0%*	36%*	i
Cc1cccc(Nc2nc(N3CCCCC3)nc(N3CCCCC3)n2)c1	9.7*	i	i	i	i	48%*	55%*	i
COC(=O)CN1C(=O)[C@H]2[C@@H](c3ccc(C)o3)N3C(=O)CN(Cc4ccccn4)C(=O)[C@@]3(Cc3ccccc3)[C@H]2C1=O	i	i	i	i	i	x	x	x
N#Cc1ccccc1Cn1cc(/C=C/[N+](=O)[O-])c2ccccc21	36*	i	i	i	i	186%*	i	52%*
CCCn1c2c(c(O)c(C(=O)Nc3nccs3)c1=O)CCCC2	i	i	i	i	i	x	x	x
CC(C)N1C(=O)S/C(=C/c2ccccc2OCc2ccc(C(=O)O)cc2)C1=O	i	i	i	i	i	i	i	i
CC1CCN(c2nc(N3CCCCC3)nc(N3CCCCC3)n2)CC1	8.7*	i	i	i	i	44%*	55%*	i
O=Nc1c(O)n(Cc2ccc(Cl)cc2Cl)c2ccccc12	6.6*	i	i	i	i	5.5%*	i	i
Cc1cc(=O)c2c(O)c(O)ccc2o1	i	i	i	i	i	x	x	x
O=C(CSc1nc2ccccc2o1)N1CCCC1	i	i	i	i	i	x	x	x
COc1cccc(/C=C2/C(=O)NN(c3ccc(F)cc3)C2=O)c1	i	i	i	i	i	x	i	i
O=S(=O)(C/C(=C/CO)S(=O)(=O)c1ccccc1)c1ccccc1	10*	34*	i	i	i	38%*	36%*	16%*
CN1CCN(Cc2nc3ccccc3c(=O)n2Cc2nc(-c3ccc4ccccc4c3)cs2)CC1	i	i	i	i	i	x	x	x
O=C(/C=C/c1cccc(Cl)c1)c1ccc([N+](=O)[O-])o1	14*	i	i	i	i	18%*	34%*	7.0%*
CCOC(=O)Cc1csc(SCC(=O)NC2CCCC(C)C2C)n1 (centres undefined)	i	i	i	i	i	x	x	x
COc1ccc(S(=O)(=O)N2CCCOC2CNC(=O)C(=O)NC2CCCC2)cc1 (centres undefined)	i	i	i	i	i	i	i	i
O=C(Nc1nc(-c2ccc(Oc3ccccc3)cc2)cs1)C1=COCCO1	21*	i	i	i	i	32%*	42%*	i
O=C(CC1C(=O)NCCN1C(=O)Nc1ccc(F)cc1)Nc1cc(Cl)ccc1Cl (centres undefined)	i	i	i	i	i	x	i	10%*
O=C1CCCC2=C1C(c1ccc(Cl)cc1)n1c(s/c(=C\c3ccc4ccncc4c3)c1=O)=N2 (centres undefined)	14*	i	i	i	i	42%*	i	196%*
COc1ccc([C@@H]2[C@@H]3C(=O)N(C(C)(C)C)C(=O)[C@@H]3[C@]3(Cc4ccccc4)C(=O)N(c4cccc(F)c4)C(=O)N23)cc1	i	i	i	i	i	x	x	x
Nc1c(S(=O)(=O)c2cccs2)c2nc3ccccc3nc2n1Cc1ccc2c(c1)OCO2	6.9*	i	i	i	i	9.5%*	i	i
CCCOc1ccc(/C=c2\sc3nc(-c4ccco4)nn3c2=O)cc1OCC	i	i	i	i	i	i	i	154%*
Cc1cc(NS(=O)(=O)c2ccc(Nc3nc(-c4ccc(O)cc4)cs3)cc2)no1	i	i	i	i	i	x	i	i
O=C(Nc1ccccc1)C(Cl)C(=O)c1ccccc1 (centres undefined)	9.1*	i	i	i	i	30%*	38%*	i
SMILES	RGS4 inh	MrgX1 ag	MrgX1 allo act	MrgX1 antag	RGS4 act	RGS4 block valid	RGS4 uninduced	M3R basal Ca ctr
c1ccc(CC2CCN(c3ncnc4sccc34)CC2)cc1	i	x	x	x	i	x	x	x
COc1ccc(OC)c(S(=O)(=O)N2CCCC(C(=O)N3CCCC3)C2)c1 (centres undefined)	i	i	i	i	i	i	i	i
CSc1nc(N(CCO)CCO)c2sc3nc(-c4ccco4)c4c(c3c2n1)CCC4	i	x	x	x	i	i	i	i
O=C(N/N=C/c1cc2cc3c(cc2nc1Cl)OCO3)c1ccncc1	7.8*	i	i	i	i	i	i	i
N#Cc1c(-c2ccccc2)cc(-c2ccc(O)cc2)nc1N	i	i	i	i	i	x	x	x
Cc1ccc(/C=N/NC(=O)NC2CCCCC2)o1	i	i	i	i	i	x	x	x
Cc1ccc(C(NC(=O)C2CCCCC2)c2c(O)ccc3ccccc23)cc1 (centres undefined)	i	i	i	i	i	x	x	x
Cc1c(NC(=O)C2CCN(S(=O)(=O)c3ccccc3)CC2)c(=O)n(-c2ccccc2)n1C	i	i	i	i	i	x	x	x
COc1ccc(S(=O)(=O)NC(CCSC)C(=O)NC2CCCCC2)cc1 (centres undefined)	5.2*	i	i	i	i	i	i	i
Cc1cc(-n2c(C)cc(C(=O)COc3ccccc3[N+](=O)[O-])c2C)no1	5.1*	i	i	i	i	i	i	i
c1csc(C2Nc3cccc4cccc(c34)N2)c1	6.1*	i	i	i	i	i	i	i
COc1ccc(OC)c(S(=O)(=O)N2CCCC(C(=O)N3CCCCCC3)C2)c1 (centres undefined)	i	i	i	i	i	i	i	14%*
COc1ccc2c(c1OC)C(=O)OC2Nc1nc(-c2ccc([N+](=O)[O-])cc2)cs1 (centres undefined)	i	i	i	i	i	i	i	i
CCOC(=O)c1ccccc1NC(=O)N1CCn2c(C)ccc2C1CC (centres undefined)	i	i	i	i	i	x	x	x
O=C1NN(c2cccc(Br)c2)C(=O)/C1=C\c1ccc(O)cc1	i	i	i	i	i	x	31%*	i
CCN(CC(=O)NC(C)C)C(=O)C(CCSC)NC(=O)c1ccccc1OC (centres undefined)	i	i	i	i	i	x	x	x
